Measurements published in ChEMBL document CHEMBL1134786, “Novel potent inhibitors of lipid peroxidation with protective effects against reperfusion arrhythmias” (J Med Chem, 2001).

Tests used:
Rattus norvegicus [1] = organism: Rattus norvegicus; test: Effect on in vitro myocardial electrical activity (arrhythmia score) at 5 uM; type: functional, Myocardium
Rattus norvegicus [2] = organism: Rattus norvegicus; test: Effect on in vitro accumulation of MDA content in heart, at conc of 5 uM; type: functional
Rattus norvegicus [3] = organism: Rattus norvegicus; test: Evaluated for the interaction with 0.2 mM of the stable free radical DPPH.; type: functional
Procedure, shortened: (§1)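 Compounds were reacted with the stable free radical DPPH at 0.2 mM. The IC50 (mM) is the concentration that reacts with half of the radical.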

Rattus norvegicus [4] = organism: Rattus norvegicus; test: Inhibition of in vitro peroxidation (LP) of rat Hepatic microsomal membrane lipid; type: functional
Procedure, shortened: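 Rat liver microsomal membranes were subjected to lipid peroxidation induced by ferrous ions and ascorbate. Values are mean ± SEM, n = 3.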

Rattus norvegicus [5] = organism: Rattus norvegicus; test: Effect of compound on in vitro accumulation of MDA content in heart at concentration of 5 uM; type: functional
Rattus norvegicus [6] = organism: Rattus norvegicus; test: The compound was evaluated for the interaction with 0.2 mM of the stable free radical DPPH; type: functional; procedure, shortened: as §1

IC50 (Rattus norvegicus [3]) [µM] | IC50 (Rattus norvegicus [4]) [µM] | IC50 (Rattus norvegicus [6]) [µM] | SMILES | Arrhythmia score (Rattus norvegicus [1]) | MDA content (Rattus norvegicus [2]) | MDA content (Rattus norvegicus [5])
> 400 | > 1000 |  | O=C(O)CCCCC1CCSS1 (stereo not drawn) [LIPOIC ACID, ALPHA] | 6.3 | 1.03 µM (g of tissue)-1 | 
20 | 2.58 |  | Cc1c(C)c2c(c(C)c1O)CCC(C)(C(=O)Nc1ccc3c(c1)Cc1cc(NC(=O)CCCCC4CCSS4)ccc1-3)O2 (stereo not given) |  |  | 
 | 24.8 | 45 | Cc1c(C)c2c(c(C)c1O)CCC(C)(C(=O)O)O2 (stereo not given) [TROLOX] | 3.15 |  | 1.07 uM (g of tissue)-1
